The list shows a part of the results. Activity calls are given as the source filed them.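 Rule for the calls: active = inhibition above 50%; inactive = the rest.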
Each compound was assayed against Broad substrate specificity ATP-binding cassette transporter ABCG2 (Homo sapiens) (UniProt Q9UNQ0) (assay: blockers of JC-1 export by ABCG2 – single point, IgMXP3 cells, ABCB1 counter-screen paired, confirmation (AID 1453;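 note: 0% = DMSO wells and 100% = nicardipine pump inhibitor wells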)). Conditions: JC-1 efflux, flow cytometry, at 6.6 µM, hits give high values.
Chain of Broad substrate specificity ATP-binding cassette transporter ABCG2 (Homo sapiens) (Q9UNQ0 whole entry, looked up): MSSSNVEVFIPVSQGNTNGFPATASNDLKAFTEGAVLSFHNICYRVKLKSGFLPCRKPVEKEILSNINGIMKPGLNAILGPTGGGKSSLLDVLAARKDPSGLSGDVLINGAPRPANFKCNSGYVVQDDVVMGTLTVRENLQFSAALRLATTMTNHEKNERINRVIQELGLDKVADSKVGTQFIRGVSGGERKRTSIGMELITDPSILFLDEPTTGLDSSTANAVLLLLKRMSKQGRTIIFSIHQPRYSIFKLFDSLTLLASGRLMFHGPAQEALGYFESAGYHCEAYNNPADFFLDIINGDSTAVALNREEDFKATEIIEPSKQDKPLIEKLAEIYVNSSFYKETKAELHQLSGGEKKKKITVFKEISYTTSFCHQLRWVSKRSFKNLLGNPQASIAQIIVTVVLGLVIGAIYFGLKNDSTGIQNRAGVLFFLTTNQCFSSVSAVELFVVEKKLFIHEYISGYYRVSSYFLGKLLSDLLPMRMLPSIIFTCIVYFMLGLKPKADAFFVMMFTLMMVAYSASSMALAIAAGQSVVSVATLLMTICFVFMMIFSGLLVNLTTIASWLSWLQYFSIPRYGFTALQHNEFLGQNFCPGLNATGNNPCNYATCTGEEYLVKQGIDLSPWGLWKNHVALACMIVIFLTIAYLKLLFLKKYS
In short: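 Material – drug-resistant IgMXP3 cells expressing human ABCG2 · Reagent – JC-1 substrate · Dosing – single test compound dose, 6.6 µM final · Incubation – 10 min exposure at 25 °C · Signal – high-throughput flow cytometry, JC-1 green median fluorescence, 530 ± 20 nm · Read-out – percent pump inhibition versus DMSO and nicardipine · Controls – nicardipine high, DMSO low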
For `Cc1ccc(OCC(O)CN2CCN(CC(O)COc3ccc(C)cc3Cl)CC2)c(Cl)c1` (stereo not drawn), the inhibition was 8.02% (inactive).
With `COc1ccc(C)cc1NC(=O)C(Sc1ccccc1)c1ccccc1` (stereo not drawn) the inhibition was 10.9% (inactive).
`CCN1/C(=C/c2ccc3ccc(C)cc3[n+]2CC)Sc2ccccc21` was tested, and the inhibition was 31.6% (inactive).
In the case of `Cc1c(CCOC(=O)CC23CC4CC(CC(C)(C4)C2)C3)sc[n+]1Cc1ccc([N+](=O)[O-])cc1`, the inhibition is reported as 27.4% (inactive).
For `O=C(Cc1c[nH]c2ccccc12)N/N=C/c1cccc(F)c1`, the inhibition was 19.6% (inactive).
`COc1cccc(NC(=O)c2ccc(Cn3cc([N+](=O)[O-])cn3)o2)c1` was tested, and the inhibition was 21.8% (inactive).
`Cc1cccc2cc(CN(Cc3cccs3)C(c3nnnn3C3CCCC3)C(C)C)c(=O)[nH]c12` (stereo not drawn) was tested, and the inhibition was 39.9% (inactive).
In the case of `C/C(=N\Nc1ncc(Cl)cc1Cl)c1ccc(S(=O)(=O)NCc2ccco2)cc1`, the inhibition is reported as 21.6% (inactive).
In the case of `Cc1ccc(-n2c(SCC(=O)Nc3ncc(Cl)cc3Cl)nc3ccccc32)cc1`, the inhibition is reported as 28.9% (inactive).
For `C=CCn1c(SCCOc2ccc(OC)cc2)nnc1C(NC(=O)c1ccc(OC)cc1)C(C)C` (stereo not drawn), the inhibition was 15.5% (inactive).
With `CCOC(=O)c1sc(NC(=O)CSc2nnc(-c3ccco3)o2)c(C(=O)OCC)c1C` the inhibition was 37% (inactive).
For `CCOCC(=O)Nc1sc2c(c1C(=O)OCC)CCCC2`, the inhibition was 38.7% (inactive).
For `COc1ccc(-n2c(C)cc(C(=O)COC(=O)c3cc(OC)c(OC)cc3NC(=O)c3cccs3)c2C)cc1`, the inhibition was 14.8% (inactive).
